Reference: publication PMC5760799 (Journal of Pharmaceutical Analysis, 2011)
Ends that are not written are not given here.

Experiments:
[1] = Stability of PSN-1 in rat plasma; type: in vitro ADME; conditions: UPLC-MS/MS, n=6
[2] = Pharmacokinetic study of PSN-1 in rats after intravenous administration; type: in vivo; conditions: male, Wister, rat, plasma, 3 mg/kg
How it was run: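 Six male Wister rats (220–250 g), fasted overnight, received a single iv dose of 3.0 mg/kg. About 0.5 mL of blood was drawn from the ocular vein from 0 to 8 h, with time points split between two groups of three rats. Blood was heparinised, spun at 890g for 10 min and plasma held at –20 °C. Plasma was then precipitated with acetonitrile/0.2% formic acid with thymopentin IS and run by UPLC-MS/MS (SRM). Non-compartmental analysis; mean±SD.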

## FLSLIPHIVSGVASIAKHF-NH2 [PSN-1]
[1]; long term, −20 °C for 10 days, added 0.05 μg/mL
  Accuracy (RE): −4.9%
[1]; long term, −20 °C for 10 days, added 0.2 μg/mL
  Accuracy (RE): −10.1%
[1]; long term, −20 °C for 10 days, added 1.6 μg/mL
  Accuracy (RE): −1.8%
[1]; short term, room temperature for 4 h before processing, added 0.05 μg/mL
  Accuracy (RE): 5.2%
[1]; short term, room temperature for 4 h before processing, added 0.2 μg/mL
  Accuracy (RE): −5.5%
[1]; short term, room temperature for 4 h before processing, added 1.6 μg/mL
  Accuracy (RE): −5.3%
[1]; three freeze–thaw cycles (−20 to 25 °C), added 0.05 μg/mL
  Accuracy (RE): −0.8%
[1]; three freeze–thaw cycles (−20 to 25 °C), added 0.2 μg/mL
  Accuracy (RE): 3.4%
[1]; three freeze–thaw cycles (−20 to 25 °C), added 1.6 μg/mL
  Accuracy (RE): −1.3%
[2]
  AUC(0-inf): 1760 ± 404 ng·h/mL
  AUC(0-t): 1660 ± 356 ng·h/mL
  Cmax: 1290 ± 340 ng/mL
  Tmax: 1.02 min
  Vd: 5.23 ± 0.84 L/kg
  clearance: 29.7 mL/min/kg
  half-life: 125 ± 18.6 min
